Most compounds without a hit are left out; they make up all but 3.7% or so of the library.
KCNK3 inh: human KCNK3 channel inhibition, primary screen; O14649; CHO-KCNK3 thallium flux, FluxOR fluorescence; active compounds read low; B-score at 10 µM; hit rate 0.84% among 340,000; AID 602410;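 active = B-score under library mean minus 4 SD, starting fluorescence ratio at most library mean plus 5 SD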;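 note: more negative B-score means stronger inhibition of thallium flux through KCNK3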
Target sequence (O14649 whole entry, looked up): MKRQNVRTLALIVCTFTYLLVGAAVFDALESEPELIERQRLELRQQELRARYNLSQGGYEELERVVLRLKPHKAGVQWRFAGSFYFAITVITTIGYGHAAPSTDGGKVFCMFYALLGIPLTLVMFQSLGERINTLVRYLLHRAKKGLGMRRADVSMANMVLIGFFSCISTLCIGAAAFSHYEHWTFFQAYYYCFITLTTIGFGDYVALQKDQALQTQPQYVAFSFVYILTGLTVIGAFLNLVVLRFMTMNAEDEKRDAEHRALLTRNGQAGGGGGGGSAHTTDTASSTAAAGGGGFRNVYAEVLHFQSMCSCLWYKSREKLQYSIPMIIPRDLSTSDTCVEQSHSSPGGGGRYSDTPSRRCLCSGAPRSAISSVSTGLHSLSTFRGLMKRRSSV
hERG rescue: shields human hERG channel from block by proarrhythmic agents | Q12809 | CHO-hERG, FluxOR thallium flux, dofetilide IC70 present | activation (rescue from dofetilide block), less the hit threshold, % at 10 µM | hit rate 0.51% among 310,000;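 active = activation above the mean of controls blocked by dofetilide plus 5 SD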;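 note: thallium influx through hERG after potassium depolarization seen as dye fluorescence rise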
KCNK9 block: inhibitors of human KCNK9 two-pore domain potassium channel; HEK293 KCNK9, FluxOR thallium flux fluorescence; active compounds read low; B-score at 10 µM; hit rate 1.2% among 310,000; AID 488922;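 active = ratio B-score over 3 SD below the library mean, with starting fluorescence within 5 SD of its mean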;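 note: negative B-score means less thallium flux so channel inhibition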
KCNQ1 block: inhibitors of human KCNQ1 potassium channel; P51787; CHO-K1 KCNQ1, FluxOR thallium flux fluorescence; active compounds read high; B-score at 10 µM; hit rate 1.3% among 310,000; AID 2642;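 active = compounds whose thallium flux B-score, printed positive for inhibition, exceeds three library SD while starting fluorescence stays within three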;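 note: channel opened by potassium depolarization with thallium stimulus after 20 min compound exposure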
KCNQ1 pot: potentiates or activates the human KCNQ1 potassium channel | P51787 | CHO-K1 KCNQ1, thallium flux FluxOR fluorescence; active compounds read high | B-score at 10 µM | hit rate 0.35% among 310,000 | AID 2648;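 active = fluorescence ratio B-score, a plate-corrected score, at least three library SD, with initial intensity B-score within 5 SD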
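assay system = CHO-K1 cells stably expressing KCNQ1 | medium = assay buffer, equal DMSO in all wells | timing = 37 °C overnight plating, 90-min dark dye load, 20-min compound pretreatment | measured by = kinetic FluxOR thallium fluorescence, 10-s 1-Hz baseline, 110-s post-stimulus read | measure = fluorescence change relative to baseline, converted to B score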
Kir21 inh: blocks the mouse Kir2.1 inward-rectifier potassium channel | P35561 | HEK293-Kir2.1, FluxOR thallium flux fluorescence; active compounds read low | B-score at 10 µM | hit rate 0.85% among 310,000 | AID 1672;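 active = fluorescence ratio B-score at or below minus 3 SD of library scores, with starting-brightness B-score within 2 SD, cut at about -4.2 in these data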;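 note: channel flux triggered by added potassium and thallium sulfate stimulus; B-score of peak minus minimum fluorescence over baseline after thallium stimulus; more negative B-score means stronger Kir2.1 block with less thallium influx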
KCNQ1 block val: reconfirmed blocker of the human KCNQ1 potassium channel. AID 588353. KCNQ1 cell line, FluxOR thallium flux fluorescence. shares compounds with KCNQ1 block. hit rate 93% among 1,600. inhibition, % at 10 µM;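 active = primary screen active, with duplicate mean exceeding buffer control mean plus 3 SD of buffer wells, cut at about 28% in these data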;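 note: 0% = buffer control ratio and 100% = XE991 inhibitor control ratio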
CHO Tl flux: activity in parental CHO cells lacking KCNQ1. shares compounds with KCNQ1 block. parental CHO-K1, FluxOR thallium flux fluorescence ratio; active compounds read low; zero means no signal rise above baseline. fluorescence ratio (Tl flux) at 10 µM. hit rate 21% among 1,600. AID 588366;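 active = mean of duplicate thallium-flux fluorescence ratios in parental host cells more than 5 SD below the buffer control mean, cut at about 0.38 in these data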;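 note: ratio is peak minus minimum fluorescence divided by baseline fluorescence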
KCNQ1 ephys val: confirmation of human KCNQ1 potassium channel inhibitors by electrophysiology. shares compounds with KCNQ1 block. KCNQ1-CHO cells, automated patch clamp current. calls only at 10 µM. hit rate 20% among 490;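 active = KCNQ1 current drop exceeding 3 SD of negative control wells, seen in both duplicate runs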;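 note: steady state current during a 2 s step from -80 to +40 mV; negative values mean current inhibition and positive values mean potentiation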
KCNQ2 inh: selectivity of KCNQ1 inhibitors: inhibition of rat KCNQ2 channel | inhibition, % at 10 µM | shares compounds with KCNQ1 block | AID 651746 | hit rate 71% among 1,600 | KCNQ2 cells, FluxOR thallium flux fluorescence;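 active = mean percent inhibition of the KCNQ2 thallium signal more than 5 SD above the buffer-only control wells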;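 note: KCNQ2 expressed in CHO cells; 0% = buffer control wells and 100% = XE-991 inhibitor control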
KCNQ1-KCNE1 inh: selectivity of KCNQ1 inhibitors: inhibition of human KCNQ1/KCNE1 channel | shares compounds with KCNQ1 block | KCNQ1/KCNE1 cells, FluxOR thallium flux fluorescence | inhibition, % at 10 µM | hit rate 77% among 1,600;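 active = mean percent inhibition of duplicate wells above the buffer-only control mean plus 3 SD of those controls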;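 note: 0% = buffer only wells and 100% = XE-991 inhibitor control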
Starred values were filed as active, the others as inactive; i = inactive; . = no result given; + = active, no number.

SMILES	KCNK3 inh	hERG rescue	KCNK9 block	KCNQ1 block	KCNQ1 pot	Kir21 inh	KCNQ1 block val	CHO Tl flux	KCNQ2 inh	KCNQ1-KCNE1 inh	others
O=C(CN1CCOCC1)N1CCOCC1	i	.	.	.	.	.	.	.	.	.
COC(=O)C(Cc1ccc(O)cc1)NC(=O)C12CC3CC(CC(C3)C1)C2 (configuration not stated)	i	-15.9	i	14*	i	1.07	43.5*	0.459	i	i
c1ccc2c(c1)OCCOCCOCCOCCOCCOc1ccccc1OCCOCCOCCO2	i	-23.4	i	8*	i	-7.66	80.0*	0.496	64.3%*	60.5%*
O=C(NCc1ccco1)c1cccc(Nc2nc3ccc(Br)cc3[nH]2)c1	i	-26.3	i	8*	i	-0.73	163.0*	0.326*	128.0%*	+
COc1ccc(Cl)cc1NC(=O)CSc1nc(N2CCOCC2)nc(N2CCOCC2)n1	i	-13.8	i	i	i	-0.07	.	.	.	.
CCc1c(O)nc(SCC(=O)Nc2nc3ccccc3s2)n(C2CCCCC2)c1=O	i	-7.5	i	7*	i	-1.41	0.0	0.589	i	i
Cc1sc(NC(=O)c2sc3nc4c(C)cccc4cc3c2N)c(C#N)c1C	i	-9.8	i	9*	i	0.05	54.0*	0.444	i	87.0%*
N#Cc1ccc(NC(=S)Nc2ccccc2)cc1	i	-8.1	i	7*	i	-0.08	0.0	0.611	i	55.5%*
O=C(O)c1ccccc1NC(=O)c1cc(-c2ccccc2)nc2ccccc12	i	-31.4	i	7*	i	1.48	70.0*	0.485	81.7%*	119.5%*
O=C(Nc1ccccn1)c1cc(-c2cccc(Cl)c2)nc2ccccc12	i	-18.6	i	7*	i	-0.1	92.0*	0.405	115.0%*	151.0%*	KCNQ1 ephys val=i
Cc1ccc(S(=O)(=O)Nc2c(Cl)c(Cl)c(O)c3ccccc23)cc1	.	-3.9	i	i	i	-4.15	.	.	.	.
COc1cccc(CNC(=O)C2CCN(S(=O)(=O)c3ccc4c(c3)CC(C)N4C(C)=O)CC2)c1 (configuration not stated)	i	-6.2	i	i	i	-1.59	.	.	.	.
Cc1ccc(OCC(=O)Nc2cccc(S(=O)(=O)N3CCCCCC3)c2)cc1C	i	-12.6	i	7*	i	1.02	95.5*	0.538	98.7%*	65.0%*	KCNQ1 ephys val=i
Cc1cccc(C(=O)NNC(=O)c2ccco2)c1	i	-2.5	i	i	i	0.17	.	.	.	.
COc1ccc(C(=O)N/C(=C\c2cccc3ccccc23)C(=O)N2CCN(C)CC2)cc1	i	.	.	.	.	.	.	.	.	.
COc1cc(/C=N/Nc2nc(Nc3ccc(C)cc3)nc(-n3nc(C)cc3C)n2)cc(OC)c1OC	i	-13.0	i	i	i	-0.61	.	.	.	.
CC(C)(C)CC(=O)NC(=S)N1CCCCCC1	i	-1.0	i	i	i	1.77	.	.	.	.
CN1CCN(C(CNC(=O)C(=O)Nc2ccc3c(c2)OCO3)c2ccc(F)cc2)CC1 (configuration not stated)	i	-5.5	i	i	i	-2.19	.	.	.	.
O=S(=O)(CCSc1nc2ccccc2o1)c1nc2ccccc2s1	i	-5.9	i	i	i	-3.5	.	.	.	.
COc1ccc(N2CC(C(=O)Nc3c(C(N)=O)oc4ccccc34)CC2=O)cc1 (configuration not stated)	i	-12.4	i	i	i	1.05	.	.	.	.
